{
  "source": "ChEMBL document CHEMBL1156129",
  "about": "“Synthesis, structure-activity relationships, and characterization of novel nonsteroidal and selective androgen receptor modulators” (J Med Chem, 2009)",
  "key": {"[1]": {"assay": "Cmax in Beagle dog at 10 mg/kg, po", "assay_type": "ADME, organism-based, Canis lupus familiaris", "set-up": "dose 10 mg/kg, route oral", "conditions": "in vivo"}, "[2]": {"assay": "AUC (8 hrs) in Sprague-Dawley rat at 10 mg/kg, po", "assay_type": "ADME, organism-based", "set-up": "time < 8 hr, dose 10 mg/kg, route oral", "conditions": "plasma"}, "[3]": {"assay": "Plasma concentration in Beagle dog at 1 mg/kg, iv after 1 hrs", "assay_type": "ADME, organism-based, Canis lupus familiaris", "set-up": "dose 1 mg/kg, route intravenous"}, "[4]": {"assay": "Plasma concentration in Sprague-Dawley rat at 10 mg/kg, po after 10 mins", "assay_type": "ADME, organism-based", "set-up": "dose 10 mg/kg, route oral"}, "[5]": {"assay": "AUC (0 to infinity) in Beagle dog at 1 mg/kg, iv", "assay_type": "ADME, organism-based, Canis lupus familiaris", "set-up": "dose 1 mg/kg, route intravenous, time infinity", "conditions": "plasma"}, "[6]": {"assay": "Plasma concentration in Sprague-Dawley rat at 10 mg/kg, po after 60 mins", "assay_type": "ADME, organism-based", "set-up": "dose 10 mg/kg, route oral"}, "[7]": {"assay": "Plasma concentration in Sprague-Dawley rat at 10 mg/kg, po after 360 mins", "assay_type": "ADME, organism-based", "set-up": "dose 10 mg/kg, route oral"}, "[8]": {"assay": "Plasma concentration in Beagle dog at 1 mg/kg, iv after 0.25 hrs", "assay_type": "ADME, organism-based, Canis lupus familiaris", "set-up": "dose 1 mg/kg, route intravenous"}, "[9]": {"assay": "Plasma concentration in Beagle dog at 1 mg/kg, iv after 0.5 hrs", "assay_type": "ADME, organism-based, Canis lupus familiaris", "set-up": "dose 1 mg/kg, route intravenous"}, "[10]": {"assay": "Binding affinity to androgen receptor LBD T877A mutant in hamster DDT cells by scintillation counting", "assay_type": "cell-based, Cricetinae"}, "[11]": {"assay": "Cmax in Sprague-Dawley rat at 1 mg/kg, iv", "assay_type": "ADME, organism-based", "set-up": "dose 1 mg/kg, route intravenous", "conditions": "in vivo"}, "[12]": {"assay": "Plasma concentration in Sprague-Dawley rat at 1 mg/kg, iv after 120 mins", "assay_type": "ADME, organism-based", "set-up": "dose 1 mg/kg, route intravenous"}, "[13]": {"assay": "Plasma concentration in Sprague-Dawley rat at 1 mg/kg, iv after 1 min", "assay_type": "ADME, organism-based", "set-up": "dose 1 mg/kg, route intravenous"}, "[14]": {"assay": "Plasma concentration in Beagle dog at 10 mg/kg, po after 24 hrs", "assay_type": "ADME, organism-based, Canis lupus familiaris", "set-up": "dose 10 mg/kg, route oral"}, "[15]": {"assay": "Plasma concentration in Sprague-Dawley rat at 10 mg/kg, po after 480 mins", "assay_type": "ADME, organism-based", "set-up": "dose 10 mg/kg, route oral"}, "[16]": {"assay": "Plasma concentration in Sprague-Dawley rat at 1 mg/kg, iv after 360 mins", "assay_type": "ADME, organism-based", "set-up": "dose 1 mg/kg, route intravenous"}, "[17]": {"test_system": "Rattus norvegicus", "assay": "Androgenic effect in rat ORX model assessed as reversal of testosterone propionate-induced prostate weight treated at 10 mg/kg, po", "assay_type": "functional, organism-based", "set-up": "dose 10 mg/kg", "conditions": "Prostate gland"}, "[18]": {"assay": "Half life in Beagle dog at 1 mg/kg, iv", "assay_type": "ADME, organism-based, Canis lupus familiaris", "set-up": "dose 1 mg/kg, route intravenous", "conditions": "in vivo"}, "[19]": {"assay": "Cmax in Beagle dog at 1 mg/kg, iv", "assay_type": "ADME, organism-based, Canis lupus familiaris", "set-up": "dose 1 mg/kg, route intravenous", "conditions": "in vivo"}, "[20]": {"assay": "Volume of distribution at steady state in Sprague-Dawley rat at 1 mg/kg, iv", "assay_type": "ADME, organism-based", "set-up": "dose 1 mg/kg, route intravenous", "conditions": "in vivo, read-out: Vdss"}, "[21]": {"assay": "Plasma concentration in Beagle dog at 10 mg/kg, po after 0.25 hrs", "assay_type": "ADME, organism-based, Canis lupus familiaris", "set-up": "dose 10 mg/kg, route oral"}, "[22]": {"assay": "Volume of distribution at steady state in Beagle dog at 1 mg/kg, iv", "assay_type": "ADME, organism-based, Canis lupus familiaris", "set-up": "dose 1 mg/kg, route intravenous", "conditions": "in vivo, read-out: Vdss"}, "[23]": {"assay": "Plasma concentration in Sprague-Dawley rat at 1 mg/kg, iv after 60 mins", "assay_type": "ADME, organism-based", "set-up": "dose 1 mg/kg, route intravenous"}, "[24]": {"test_system": "Liver microsomes", "assay": "Metabolic stability in human liver microsomes assessed as intrinsic clearance", "assay_type": "ADME, Microsome"}, "[25]": {"assay": "Plasma concentration in Sprague-Dawley rat at 1 mg/kg, iv after 240 mins", "assay_type": "ADME, organism-based", "set-up": "dose 1 mg/kg, route intravenous"}, "[26]": {"assay": "Plasma concentration in Beagle dog at 10 mg/kg, po after 4 hrs", "assay_type": "ADME, organism-based, Canis lupus familiaris", "set-up": "dose 10 mg/kg, route oral"}, "[27]": {"test_system": "Liver microsomes", "assay": "Metabolic stability in rat liver microsomes assessed as intrinsic clearance", "assay_type": "ADME, Microsome"}, "[28]": {"assay": "Agonist activity at androgen receptor LBD T877A mutant in mouse NIH3T3 cells transiently transfected with beta-galactosidase reporter gene assessed as cellular transformation by R-SAT assay relative to dihydrotestosterone", "assay_type": "functional", "outline": "(§1)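 AR expression vector transiently co-transfected (Polyfect) with β-galactosidase and coactivators SRC1, DRIP205 and GRIP1 into NIH-3T3 fibroblasts at 60-70% confluency. ONPG substrate added, absorbance read at 420 nm. EC50 from a hyperbolic fit. Mean ± SEM of three or more independent experiments.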"}, "[29]": {"assay": "Clearance in Beagle dog at 1 mg/kg, iv", "assay_type": "ADME, organism-based, Canis lupus familiaris", "set-up": "dose 1 mg/kg, route intravenous", "conditions": "in vivo"}, "[30]": {"assay": "Plasma concentration in Sprague-Dawley rat at 1 mg/kg, iv after 10 mins", "assay_type": "ADME, organism-based", "set-up": "dose 1 mg/kg, route intravenous"}, "[31]": {"assay": "Plasma concentration in Beagle dog at 10 mg/kg, po after 0.5 hrs", "assay_type": "ADME, organism-based, Canis lupus familiaris", "set-up": "dose 10 mg/kg, route oral"}, "[32]": {"assay": "Agonist activity at androgen receptor LBD T877A mutant in mouse NIH3T3 cells transiently transfected with beta-galactosidase reporter gene assessed as cellular transformation by R-SAT assay", "assay_type": "functional, cell-based", "outline": "as §1"}, "[33]": {"assay": "Plasma concentration in Sprague-Dawley rat at 10 mg/kg, po after 120 mins", "assay_type": "ADME, organism-based", "set-up": "dose 10 mg/kg, route oral"}, "[34]": {"assay": "Plasma concentration in Beagle dog at 10 mg/kg, po after 1 hrs", "assay_type": "ADME, organism-based, Canis lupus familiaris", "set-up": "dose 10 mg/kg, route oral"}},
  "note": "Calls of active or inactive are those of the source. No cut-off for these calls is given here.",
  "data": [
    {"smiles": "Cc1c(N2[C@@H]3CC[C@H]2C[C@@](C)(O)C3)ccc(C#N)c1Cl", "values": [
      {"measurement": "Cmax", "setting": "[1]", "value": 835, "unit": "ng/mL"},
      {"measurement": "AUC at 8 h", "setting": "[2]", "value": 2370, "unit": "ng·h/mL"},
      {"measurement": "concentration at 1 h", "setting": "[3]", "value": 89.3, "unit": "ng/mL"},
      {"measurement": "concentration at 10 min", "setting": "[4]", "value": 148, "unit": "ng/mL"},
      {"measurement": "AUC(0-inf)", "setting": "[5]", "value": 394, "unit": "ng·h/mL"},
      {"measurement": "concentration at 1 h", "setting": "[6]", "value": 263, "unit": "ng/mL"},
      {"measurement": "concentration at 6 h", "setting": "[7]", "value": 350, "unit": "ng/mL"},
      {"measurement": "concentration at 0.25 h", "setting": "[8]", "value": 231, "unit": "ng/mL"},
      {"measurement": "concentration at 0.5 h", "setting": "[9]", "value": 190, "unit": "ng/mL"},
      {"measurement": "pKi", "setting": "[10]", "value": 5.5},
      {"measurement": "Cmax", "setting": "[11]", "value": 882, "unit": "ng/mL"},
      {"measurement": "concentration at 2 h", "setting": "[12]", "value": 74.3, "unit": "ng/mL"},
      {"measurement": "concentration at 1 min", "setting": "[13]", "value": 824, "unit": "ng/mL"},
      {"measurement": "concentration at 24 h", "setting": "[14]", "value": 3.2, "unit": "ng/mL"},
      {"measurement": "concentration at 8 h", "setting": "[15]", "value": 253, "unit": "ng/mL"},
      {"measurement": "concentration at 6 h", "setting": "[16]", "value": 23.5, "unit": "ng/mL"},
      {"measurement": "Activity", "setting": "[17]", "value": "Active"},
      {"measurement": "half-life", "setting": "[18]", "value": 2.1, "unit": "h"},
      {"measurement": "Cmax", "setting": "[19]", "value": 357, "unit": "ng/mL"},
      {"measurement": "Vd", "setting": "[20]", "value": 3.91, "unit": "L/kg"},
      {"measurement": "concentration at 0.25 h", "setting": "[21]", "value": 835, "unit": "ng/mL"},
      {"measurement": "Vd", "setting": "[22]", "value": 6.1, "unit": "L/kg"},
      {"measurement": "concentration at 1 h", "setting": "[23]", "value": 137, "unit": "ng/mL"},
      {"measurement": "CL", "setting": "[24]", "value": 28, "unit": "uL/ml.millig"},
      {"measurement": "concentration at 4 h", "setting": "[25]", "value": 45.4, "unit": "ng/mL"},
      {"measurement": "concentration at 4 h", "setting": "[26]", "value": 159, "unit": "ng/mL"},
      {"measurement": "CL", "setting": "[27]", "value": 72, "unit": "uL/ml.millig"},
      {"measurement": "Efficacy", "setting": "[28]", "value": 37, "unit": "%"},
      {"measurement": "clearance", "setting": "[29]", "value": 42, "unit": "mL/min/kg"},
      {"measurement": "concentration at 10 min", "setting": "[30]", "value": 447, "unit": "ng/mL"},
      {"measurement": "concentration at 0.5 h", "setting": "[31]", "value": 592, "unit": "ng/mL"},
      {"measurement": "EC50", "setting": "[32]", "value": 0.398, "unit": "nM"},
      {"measurement": "concentration at 2 h", "setting": "[33]", "value": 238, "unit": "ng/mL"},
      {"measurement": "concentration at 1 h", "setting": "[34]", "value": 408, "unit": "ng/mL"}
    ]}
  ]
}
